Measurements taken from publication PMC9056700 (RSC Advances, 2020).
Where two headings read alike, the source gives them in different places. Marks after values point to notes of the source that are not given here.

Columns and labels:
[1] = tested on: P388 mouse lymphocytic leukemia cells; conditions: cited from earlier work; for ED50: taken from a previous report
[2] = VT-1H NMR quantification of the square/folded conformational equilibrium; assay type: physicochemical; conditions: CH3CN-d3, calculated from ΔG° = ΔH° − TΔS° with van't Hoff parameters
In short: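 Peptide at about 5.0 mM in CH3CN-d3, with shifts referenced to internal […] (0.00 ppm). Protons assigned by 2D-COSY and ROESY (500 ms mixing time). ΔH° and ΔS° came from a linear van't Hoff plot of ln K versus 1/T, and ΔG° at 298 K was then calculated from these parameters.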

Substance | ED50 ([1]; P388 cells) | ΔG° at 298 K (conformational free energy, square to folded form) [2] | cytotoxicity (in words) ([1]; P388 cells, folded reference peptide) | cytotoxicity (in words) [1]
Ascidiacyclamide [Peptide 1] | 10.5 ^a μg mL^−1 | 0.523 kcal/mol | – | –
cyclo(-Ile-alloThr-D-Val-Thz-)2 (head to tail) [dASC] | >100 ^h μg mL^−1 | – | no cytotoxicity | no cytotoxicity
